Calls of active or inactive are those of the source. The rule behind the calls is not given here.
Key:
DLD-1 [1] = experiment: Cytotoxicity against human DLD1 cells after 96 hrs by MTT assay; type: functional, cell-based; set-up: unit not given here
How it was run: (§1)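 DLD-1 or HCT-116 cells in RPMI 1640 with 10% FCS, seeded at 1 × 10^4 cells mL-1 and incubated overnight at 37 °C, 5% CO2. Continuous 4-day drug exposure, drug in DMSO (max 0.1%), 8 wells per concentration. MTT 0.5 mg mL-1 for 4 h; formazan in DMSO read at 550 nm. IC50 taken as 50% growth inhibition versus control; 5FU positive control; triplicate.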

HCT-116 = experiment: Cytotoxicity against human HCT116 cells after 96 hrs by MTT assay; type: functional, cell-based; how it was run: as §1
DLD-1 [2] = experiment: Cytotoxicity against human DLD1 cells after 3 hrs by MTT assay; type: functional, cell-based
How it was run: (§2)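 DLD-1 cells seeded at 1 × 10^4 cells mL-1 and incubated overnight at 37 °C, 5% CO2. Drug was in DMSO (max 0.1% final) diluted in medium, 8 wells per concentration. After 1, 3 or 24 h the drug was removed, cells washed twice and grown in fresh medium to 4 days total. MTT at 0.5 mg mL-1 for 4 h; formazan dissolved in DMSO, absorbance read at 550 nm. IC50 determined relative to control survival; triplicate experiments.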

DLD-1 [3] = experiment: Cell cycle arrest in human DLD1 cells assessed as accumulation at G2/M phase at 2.5 umol after 72 hrs by flow cytometry; type: functional
How it was run: (§3)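 DLD-1 cells seeded at 5 × 10^4 cells mL-1 and grown 24 h at 37 °C, then exposed to drug for 72 h. Harvested by trypsinisation, fixed in 70% EtOH, suspended in PBS pH 7.3, RNase-treated and stained with propidium iodide for 30 min at 37 °C. DNA content measured by flow cytometry on 10 000 cells; percentage of cells in each cycle phase calculated.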

DLD-1 [4] = experiment: Cell cycle arrest in human DLD1 cells assessed as accumulation at G0/G1 phase at 2.5 umol after 72 hrs by flow cytometry; type: functional; how it was run: as §3
DLD-1 [5] = experiment: Cell cycle arrest in human DLD1 cells assessed as accumulation at G2/M phase at 5 umol after 72 hrs by flow cytometry; type: functional; how it was run: as §3
DLD-1 [6] = experiment: Cell cycle arrest in human DLD1 cells assessed as accumulation at S phase at 10 umol after 72 hrs by flow cytometry; type: functional; how it was run: as §3
DLD-1 [7] = experiment: Cytotoxicity against human DLD1 cells at 8 umol after 96 hrs by MTT assay; type: functional, cell-based
How it was run: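 DLD-1 cells exposed continuously for 4 days to drug at 8 µmol in DMSO-containing medium (max 0.1% DMSO). Survival measured by MTT at 0.5 mg mL-1 for 4 h, formazan read at 550 nm, and expressed as percentage of mean control absorbance.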

DLD-1 [8] = experiment: Cell cycle arrest in human DLD1 cells assessed as accumulation at S phase at 2.5 umol after 72 hrs by flow cytometry; type: functional; how it was run: as §3
DLD-1 [9] = experiment: Cell cycle arrest in human DLD1 cells assessed as accumulation at S phase at 5 umol after 72 hrs by flow cytometry; type: functional; how it was run: as §3
DLD-1 [10] = experiment: Cell cycle arrest in human DLD1 cells assessed as accumulation at G0/G1 phase at 10 umol after 72 hrs by flow cytometry; type: functional; how it was run: as §3
DLD-1 [11] = experiment: Cell cycle arrest in human DLD1 cells assessed as accumulation at G2/M phase at 10 umol after 72 hrs by flow cytometry; type: functional; how it was run: as §3
DLD-1 [12] = experiment: Cytotoxicity against human DLD1 cells after 1 hr by MTT assay; type: functional, cell-based; how it was run: as §2
DLD-1 [13] = experiment: Cytotoxicity against human DLD1 cells after 24 hrs by MTT assay; type: functional, cell-based; how it was run: as §2
DLD-1 [14] = experiment: Cell cycle arrest in human DLD1 cells assessed as accumulation at G0/G1 phase at 5 umol after 72 hrs by flow cytometry; type: functional; how it was run: as §3

SMILES | IC50 (DLD-1 [1]) | IC50 (HCT-116) | also measured
COc1cc(C=O)cc(Br)c1O | > 200 |  | 
CCOCc1cc(Br)c(O)c(O)c1Br | 7.15 | 1.54 µmol | 
COCc1cc(O)c(O)c(Br)c1Br |  | 14.1 µmol | 
O=Cc1cc(O)c(O)c(Br)c1Br | 30.9 |  | 
Oc1c(O)c(Br)c(Br)c(Br)c1Br [TETRABROMOCATECHOL] | 6.43 | 8.75 µmol | 
OCc1cc(Br)c(O)c(O)c1Br | 15 | 21.4 µmol | 
CCCOCc1cc(Br)c(O)c(O)c1Br | 1.72 | 0.8 µmol | IC50 (DLD-1 [2]): 77.98 µmol; Activity (DLD-1 [3]): 25.65%; Activity (DLD-1 [4]): 32.14%; Activity (DLD-1 [5]): 19.79%; Activity (DLD-1 [6]): 33.65%; Activity (DLD-1 [7]): Active; Activity (DLD-1 [8]): 42.21%; Activity (DLD-1 [9]): 60.56%; Activity (DLD-1 [10]): 56.4%; Activity (DLD-1 [11]): 9.95%; IC50 (DLD-1 [12]): 79.76 µmol; IC50 (DLD-1 [13]): 2.71 µmol; Activity (DLD-1 [14]): 19.65%
O=Cc1cc(O)c(O)c(Br)c1 | 27.9 |  | 
OCc1cc(O)c(O)c(Br)c1 | 51.5 |  | 
COCc1cc(Br)c(O)c(O)c1Br | 7.27 | 3.48 µmol | 
CCCOCc1cc(O)c(O)c(Br)c1Br | 12.4 | 1.32 µmol | 
O=Cc1cc(Br)c(O)c(O)c1Br | 31 |  | 
CCOCc1cc(O)c(O)c(Br)c1 | 35.1 |  | 
O=c1[nH]cc(F)c(=O)[nH]1 [FLUOROURACIL] |  | 4.93 µmol | 
OCc1cc(O)c(O)c(Br)c1Br [LANOSOL] |  | 20.4 µmol | 
CCOCc1cc(O)c(O)c(Br)c1Br [ETHYL LANOSOL] | 13.5 | 2.51 µmol | 
CCCOCc1cc(O)c(O)c(Br)c1 | 26.3 |  | 
COCc1cc(O)c(O)c(Br)c1 | 35.3 |  | 
